Calls of active or inactive are those of the source. No cut-off for these calls is given here.
Experiments:
[1] = Inhibition of GST-tagged recombinant human full length PI4K3beta expressed in insect cells preincubated for 15 mins followed by addition of cold ATP/gamma32P-ATP measured after 30 mins in presence of MgCl2
Procedure, shortened: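 Membrane-capture radiometric assay. Purchased enzyme, final 2.5 nM. Enzyme preincubated 15 min with inhibitor (diluted in 10% DMSO), then 30 min reaction. Final: 20 mM Bis-Tris propane pH 7.5, 10 mM MgCl2, 0.075 mM Triton X-100, 0.5 mM EGTA, 1 mM DTT, 100 µM PI in PI:DOPS:DOPC, 500 ng/µL BSA, 2% DMSO, 10 µM ATP, 1 uCi γ32P-ATP. Product spotted on nitrocellulose, washed in 1M NaCl/1% phosphoric acid, phosphorimaged.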

Hepatitis C virus = assay: Antiviral activity against HCV genotype 2a J6/JFH1 infected in human Huh7.5 cells after 3 days by gaussia luciferase assay; format: functional, organism-based, Hepacivirus hominis; settings: subtype 2a J6/JFH1, Huh-7, 72 h
Procedure, shortened: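 Huh7.5 cells stably infected with J6/JFH1-GLuc, kept in DMEM/10% FBS, glutamine, NEAA, pen/strep at 37 °C, 5% CO2. 10,000 cells/well; serially diluted compound added 1 h after plating; 3-day incubation. Replication read as Gaussia luciferase activity in supernatant; viability by Presto Blue.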

[2] = molecular target: T1, Phosphatidylinositol 3-kinase C2 domain-containing subunit gamma (Homo sapiens, UniProt O75747); assay: Inhibition of N-terminal GST-tagged recombinant human full length PI3KC2gamma expressed in baculovirus infected Sf21 insect cells preincubated for 15 mins followed by addition of cold ATP/gamma32P-ATP measured after 15 mins
T1 sequence (O75747 whole entry): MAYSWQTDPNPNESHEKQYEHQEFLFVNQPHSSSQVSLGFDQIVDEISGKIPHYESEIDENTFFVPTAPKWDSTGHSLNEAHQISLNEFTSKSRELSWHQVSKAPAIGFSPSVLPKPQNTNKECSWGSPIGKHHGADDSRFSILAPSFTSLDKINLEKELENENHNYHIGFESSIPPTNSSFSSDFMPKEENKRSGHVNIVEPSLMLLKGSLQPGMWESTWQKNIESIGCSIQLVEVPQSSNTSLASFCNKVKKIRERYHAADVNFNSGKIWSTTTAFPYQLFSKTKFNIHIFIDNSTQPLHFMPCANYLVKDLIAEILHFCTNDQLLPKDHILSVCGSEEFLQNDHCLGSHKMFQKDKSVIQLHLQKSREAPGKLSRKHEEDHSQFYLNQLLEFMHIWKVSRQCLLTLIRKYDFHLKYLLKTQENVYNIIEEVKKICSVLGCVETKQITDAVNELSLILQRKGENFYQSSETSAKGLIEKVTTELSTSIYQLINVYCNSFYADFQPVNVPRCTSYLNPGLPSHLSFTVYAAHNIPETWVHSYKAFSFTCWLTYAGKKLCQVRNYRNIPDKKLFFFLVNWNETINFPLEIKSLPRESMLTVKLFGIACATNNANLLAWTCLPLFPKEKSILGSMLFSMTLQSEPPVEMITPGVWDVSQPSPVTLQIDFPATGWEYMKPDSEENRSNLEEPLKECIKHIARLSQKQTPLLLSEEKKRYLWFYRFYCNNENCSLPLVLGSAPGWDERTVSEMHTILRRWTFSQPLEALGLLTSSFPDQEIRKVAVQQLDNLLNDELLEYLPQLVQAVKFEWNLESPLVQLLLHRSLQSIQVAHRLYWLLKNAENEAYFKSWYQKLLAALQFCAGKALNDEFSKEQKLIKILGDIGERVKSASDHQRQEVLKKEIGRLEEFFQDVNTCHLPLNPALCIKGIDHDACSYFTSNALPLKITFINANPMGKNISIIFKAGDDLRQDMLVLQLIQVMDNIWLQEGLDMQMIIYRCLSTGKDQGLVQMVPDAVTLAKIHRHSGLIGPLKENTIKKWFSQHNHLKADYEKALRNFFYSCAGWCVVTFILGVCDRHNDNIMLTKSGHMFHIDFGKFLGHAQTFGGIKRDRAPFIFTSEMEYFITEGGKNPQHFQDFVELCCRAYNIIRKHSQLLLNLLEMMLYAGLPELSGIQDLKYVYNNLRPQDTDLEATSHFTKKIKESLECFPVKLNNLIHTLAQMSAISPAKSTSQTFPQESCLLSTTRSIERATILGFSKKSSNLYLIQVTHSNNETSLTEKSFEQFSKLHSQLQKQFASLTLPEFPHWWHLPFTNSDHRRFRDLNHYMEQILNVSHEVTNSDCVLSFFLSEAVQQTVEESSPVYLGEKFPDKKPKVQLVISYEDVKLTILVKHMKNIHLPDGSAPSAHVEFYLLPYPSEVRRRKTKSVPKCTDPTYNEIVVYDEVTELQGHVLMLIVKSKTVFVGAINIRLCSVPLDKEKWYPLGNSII
Procedure, shortened: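 1 nM PI3KC2γ, 15 min inhibitor preincubation, 15 min reaction. Final: 50 mM HEPES pH 7.5, 100 mM NaCl, 0.03% CHAPS, 10 mM MgCl2, 1 mM EGTA, 2 mM DTT, 100 µM PI (PI:DOPS:DOPC), 500 ng/µL BSA, 2% DMSO, 10 µM ATP, 2 uCi γ32P-ATP. Nitrocellulose capture, phosphorimaging.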

[3] = molecular target: Phosphatidylinositol 4,5-bisphosphate 3-kinase catalytic subunit beta isoform (Homo sapiens) (UniProt P42338); assay: Inhibition of N-terminal histidine-tagged recombinant human full length PI3Kbeta expressed in baculovirus infected Sf9 insect cells upto 20 uM preincubated for 15 mins followed by addition of cold ATP/gamma32P-ATP measured after 15 mins
Chain of Phosphatidylinositol 4,5-bisphosphate 3-kinase catalytic subunit beta isoform (Homo sapiens) (P42338 whole entry, looked up, canonical isoform): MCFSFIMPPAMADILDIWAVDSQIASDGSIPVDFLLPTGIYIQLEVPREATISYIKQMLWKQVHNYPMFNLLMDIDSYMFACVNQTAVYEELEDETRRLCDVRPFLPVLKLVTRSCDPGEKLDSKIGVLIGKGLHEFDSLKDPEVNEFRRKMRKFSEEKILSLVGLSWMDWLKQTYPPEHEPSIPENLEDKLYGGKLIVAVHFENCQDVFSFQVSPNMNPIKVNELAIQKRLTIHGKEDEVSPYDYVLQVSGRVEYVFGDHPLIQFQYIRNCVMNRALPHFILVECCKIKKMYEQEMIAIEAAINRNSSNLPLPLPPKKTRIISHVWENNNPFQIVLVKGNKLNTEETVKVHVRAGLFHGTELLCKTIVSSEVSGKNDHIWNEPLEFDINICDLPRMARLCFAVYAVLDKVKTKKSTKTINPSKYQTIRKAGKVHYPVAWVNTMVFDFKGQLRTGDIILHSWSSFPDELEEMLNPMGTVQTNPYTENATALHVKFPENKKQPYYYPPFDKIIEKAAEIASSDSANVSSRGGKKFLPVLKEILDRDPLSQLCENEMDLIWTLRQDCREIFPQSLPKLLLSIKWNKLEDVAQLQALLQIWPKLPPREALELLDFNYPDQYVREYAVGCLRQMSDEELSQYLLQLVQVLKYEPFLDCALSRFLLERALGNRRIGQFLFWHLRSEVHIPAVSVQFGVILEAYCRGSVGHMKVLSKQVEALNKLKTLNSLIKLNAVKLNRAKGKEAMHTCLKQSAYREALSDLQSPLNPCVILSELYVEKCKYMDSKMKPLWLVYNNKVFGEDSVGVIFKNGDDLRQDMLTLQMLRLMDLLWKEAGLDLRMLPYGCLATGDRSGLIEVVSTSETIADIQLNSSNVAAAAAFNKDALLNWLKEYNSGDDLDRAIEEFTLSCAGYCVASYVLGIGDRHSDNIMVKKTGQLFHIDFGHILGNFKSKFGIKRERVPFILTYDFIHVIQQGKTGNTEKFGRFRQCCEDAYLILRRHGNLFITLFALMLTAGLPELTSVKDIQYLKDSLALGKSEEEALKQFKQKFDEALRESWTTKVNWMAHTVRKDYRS
Procedure, shortened: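 PI3Kβ 0.6 nM final; inhibitor preincubated 15 min, reaction 15 min. Final: 50 mM HEPES pH 7.5, 100 mM NaCl, 0.03% CHAPS, 10 mM MgCl2, 1 mM EGTA, 2 mM DTT, 80 µM PIP2 (PIP2:DOPS:DOPC), 500 ng/µL BSA, 2% DMSO, 10 µM ATP, 2 uCi γ32P-ATP; membrane capture, phosphorimaging.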

[4] = molecular target: Phosphatidylinositol 3-kinase catalytic subunit type 3 (Homo sapiens, UniProt Q8NEB9); assay: Inhibition of GST-tagged recombinant human full length VPS34 expressed in baculovirus upto 20 uM preincubated for 15 mins followed by addition of cold ATP/gamma32P-ATP measured after 1 hr in presence of MnCl2
Chain of Phosphatidylinositol 3-kinase catalytic subunit type 3 (Q8NEB9 whole entry): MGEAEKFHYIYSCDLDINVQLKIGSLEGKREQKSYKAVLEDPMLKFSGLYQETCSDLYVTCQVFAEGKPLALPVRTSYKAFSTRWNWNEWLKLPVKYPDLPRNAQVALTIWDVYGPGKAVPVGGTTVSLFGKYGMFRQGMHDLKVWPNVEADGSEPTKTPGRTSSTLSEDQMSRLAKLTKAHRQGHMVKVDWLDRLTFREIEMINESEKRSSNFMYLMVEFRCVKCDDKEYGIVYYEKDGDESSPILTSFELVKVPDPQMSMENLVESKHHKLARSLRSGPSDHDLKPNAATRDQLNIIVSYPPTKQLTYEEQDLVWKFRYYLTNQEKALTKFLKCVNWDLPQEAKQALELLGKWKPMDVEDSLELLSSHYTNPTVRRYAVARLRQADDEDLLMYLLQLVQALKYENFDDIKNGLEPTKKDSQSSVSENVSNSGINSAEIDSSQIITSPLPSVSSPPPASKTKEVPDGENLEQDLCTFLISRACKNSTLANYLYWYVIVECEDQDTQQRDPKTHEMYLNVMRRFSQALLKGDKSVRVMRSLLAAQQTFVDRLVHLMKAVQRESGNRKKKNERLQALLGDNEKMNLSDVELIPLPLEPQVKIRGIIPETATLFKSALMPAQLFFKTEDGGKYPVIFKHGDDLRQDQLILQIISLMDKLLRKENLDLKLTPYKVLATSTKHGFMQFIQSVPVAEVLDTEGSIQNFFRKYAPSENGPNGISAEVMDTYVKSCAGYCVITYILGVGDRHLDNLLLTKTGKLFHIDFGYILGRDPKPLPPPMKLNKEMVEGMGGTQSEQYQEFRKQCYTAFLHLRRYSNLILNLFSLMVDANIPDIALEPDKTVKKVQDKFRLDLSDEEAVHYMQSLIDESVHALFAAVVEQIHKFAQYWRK
Procedure, shortened: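 Radiometric membrane-capture assay, 10 nM purchased vps34, 15 min preincubation with inhibitor, then 1 h reaction. Final: 50 mM HEPES pH 7.5, 0.1% CHAPS, 2mM MnCl2, 1 mM EGTA, 2 mM DTT, 100 µM PI in PI:DOPS:DOPC, 500 ng/µL BSA, 2% DMSO, 10 µM ATP, 2.5 uCi γ32P-ATP; spots washed, phosphorimaged.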

Compound | IC50 [1] [nM] | IC50 (Hepatitis C virus) [nM] | IC50 [2] [nM] | inhibition [3] [%] | inhibition [4]
COc1ccc(-c2sc(NC(=O)C(C)(C)C)nc2C)cc1S(=O)(=O)Nc1ccc(O)cc1 | 3.6 | 1300 | 1000 | < 20 | inactive
COc1ccc(-c2sc(NC(=O)C3CCCC3)nc2C)cc1S(=O)(=O)Nc1ccc(O)cc1 | 7 | 630 | 1000 | < 50 | inactive
